The source made the active and inactive calls. No cut-off for these calls is given here.
Key:
HEK293 [1] = assay: Inhibition of LiCl-activated Wnt signaling in HEK293 cells at 3 uM by TOPFlash reporter gene assay; type: cell-based; settings: Homo sapiens
Summary of the method: (§1)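 Stable HEK293T Super 8xTOPFlash reporter line (pGL4.83 backbone, puromycin-selected), stimulated with 25 mM LiCl to stabilize β-catenin. Treated with compound in DMSO or DMSO. Luciferase read in 96- or 24-well format. AMPK inhibitor compound C used at 5 μM where applied. At least three independent repeats.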

Liver [2] = assay: Uncoupling of mitochondrial oxidative phosphorylation in mouse liver mitochondria assessed as increase in oxygen consumption rate in presence of oligomycin A by seahorse XFe96 analyser based assay
Summary of the method: (§2)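 Mouse liver mitochondria isolated by differential centrifugation in mannitol/sucrose/HEPES/EGTA buffer, pH 7.2. Loaded at 6 μg/well in KCl/HEPES/MgCl2/KH2PO4 respiration buffer, pH 7.2, at 37 °C. OCR measured on XFe96.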

[3] = target: T1, AMP-activated protein kinase, AMPK (Homo sapiens) (UniProt P54646+O43741+P54619+Q9UGJ0+Q9Y478+Q13131+Q9UGI9); assay: Activation of AMPK (unknown origin) assessed as […] phosphorylation at S79 residue at 3 uM by Western blot analysis; type: protein-complex assay
Summary of the method: (§3)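 Cells lysed in 50 mM HEPES, 100 mM NaCl, 2 mM EDTA, 1% glycerol, 50 mM NaF, 1 mM Na3VO4, 1% Triton X-100 with protease inhibitors. Western blot probed for total and phospho-AMPK and total and phospho-ACC, with actin loading control. Compounds given in DMSO. At least three independent repeats.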

[4] = target: T1, AMP-activated protein kinase, AMPK (Homo sapiens); assay: Activation of AMPK (unknown origin) assessed as increase in AMPK phosphorylation at T172 residue at 3 uM by Western blot analysis; type: protein-complex assay; summary of the method: as §3
[5] = target: T1, AMP-activated protein kinase, AMPK (Homo sapiens); assay: Activation of AMPK in human LS174T cells assessed as increase in AMPK phosphorylation at T172 residue by Western blot analysis; type: cell-based; summary of the method: as §3
HEK293 [6] = assay: Inhibition of LiCl-activated Wnt signaling in HEK293 cells by TOPFlash reporter gene assay; type: cell-based; settings: Homo sapiens; summary of the method: as §1
[7] = target: T1, AMP-activated protein kinase, AMPK (Homo sapiens); assay: Activation of AMPK in human LS174T cells assessed as […] phosphorylation at S79 residue by Western blot analysis; type: cell-based; summary of the method: as §3
DLD-1 [8] = assay: Inhibition of mitochondrial oxidative phosphorylation in human DLD1 cells assessed as reduction in oxygen consumption rate by seahorse XFe96 analyser based assay; settings: Mitochondria
Summary of the method: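 DLD-1 cells, ~3×10^4 per well, seeded a day ahead; medium switched to Seahorse XF modified medium with 25 mM glucose and 1 mM pyruvate. Mitochondrial stress test: 1 μM oligomycin A, test compound in DMSO in place of FCCP, then 1.0 μM rotenone plus 1.0 μM antimycin A. OCR recorded; ATP production rate by real-time ATP rate assay.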

DLD-1 [9] = assay: Uncoupling of mitochondrial oxidative phosphorylation in human DLD1 cells assessed as increase in oxygen consumption rate at 3 uM in presence of oligomycin A by seahorse XFe96 analyser based assay; settings: Mitochondria
Summary of the method: (§4)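 DLD-1 cells, about 3×10^4 per XF96 well, in XF medium with 25 mM glucose and 1 mM pyruvate. Mito stress sequence: oligomycin A 1 μM, then test compound 3 μM in DMSO in place of FCCP (FCCP 1 μM as control), then rotenone/antimycin A 1 μM each. Oxygen consumption rate recorded.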

Liver [10] = assay: Uncoupling of mitochondrial oxidative phosphorylation in mouse liver mitochondria assessed as increase in oxygen consumption rate at 1 to 5 uM in presence of oligomycin A by seahorse XFe96 analyser based assay; summary of the method: as §2
[11] = target: T1, AMP-activated protein kinase, AMPK (Homo sapiens); assay: Activation of AMPK in human LS174T cells assessed as […] phosphorylation at S79 residue at 3 uM measured within 15 mins by Western blot analysis; type: cell-based; summary of the method: as §3
DLD-1 [12] = assay: Induction of mitochondrial dysfunction in human DLD1 cells assessed as reduction in mitochondrial ATP production at 3 uM by Seahorse XF real-time assay; settings: Mitochondria
Summary of the method: (§5)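 About 3×10^4 cells seeded per well in XF96 plates. Next day medium switched to Seahorse XF medium with 25 mM glucose and 1 mM pyruvate. Compound given at 3 μM in DMSO; FCCP 1 μM as reference. Mitochondrial and glycolytic ATP production rates measured by XF Real-Time ATP Rate Assay.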

[13] = target: T1, AMP-activated protein kinase, AMPK (Homo sapiens); assay: Activation of AMPK in human LS174T cells assessed as increase in AMPK phosphorylation at T172 residue at 3 uM measured within 15 mins by Western blot analysis; type: cell-based; summary of the method: as §3
DLD-1 [14] = assay: Induction of mitochondrial membrane potential disruption in human DLD1 cells measured after 2 hrs by TMRM staining based fluorescence microscopic analysis; settings: Mitochondria
Summary of the method: (§6)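 Cells grown one day in 24-well plates: DLD-1 in DMEM + 10% serum, LS174T in RPMI1640 + 5% serum. Treated 2 h with compound in DMSO or DMSO, then stained with 100 nM TMRM for 15 min. Rinsed once with PBS and imaged by fluorescence microscopy at 568 nm.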

LS174T [15] = assay: Induction of mitochondrial membrane potential disruption in human LS174T cells measured after 2 hrs by TMRM staining based fluorescence microscopic analysis; settings: Mitochondria; summary of the method: as §6
DLD-1 [16] = assay: Uncoupling of mitochondrial oxidative phosphorylation in human DLD1 cells at 3 uM in presence of oligomycin A by seahorse XFe96 analyser based assay; settings: Mitochondria; summary of the method: as §4
LS174T [17] = assay: Inhibition of LiCl-induced Wnt signaling in human LS174T cells assessed as reduction in beta-catenin accumulation; type: cell-based
LS174T [18] = assay: Induction of mitochondrial dysfunction in human LS174T cells assessed as reduction in mitochondrial ATP production at 3 uM by Seahorse XF real-time assay; settings: Mitochondria; summary of the method: as §5
LS174T [19] = assay: Induction of mitochondrial dysfunction in human LS174T cells assessed as increase in glycolytic ATP production at 3 uM by Seahorse XF real-time assay; settings: Mitochondria; summary of the method: as §5
DLD-1 [20] = assay: Induction of mitochondrial dysfunction in human DLD1 cells assessed as increase in glycolytic ATP production at 3 uM by Seahorse XF real-time assay; settings: Mitochondria; summary of the method: as §5

In the case of O=[N+]([O-])c1ccc(NS(=O)(=O)c2cc(Cl)ccc2Cl)c2ccccc12, the inhibition (HEK293 [1]) is reported as “Active”, the Activity (Liver [2]) is reported as “Dose-dependent effect” and the Activity [3] is reported as “Active”. For the same molecule, the Activity [4] was “Active”.

O=C1[C@H](Cc2ccc(O)cc2)N2C(=O)CCN(C(=O)NCc3ccccc3)[C@H]2CN1Cc1cccc2ccccc12 was tested, and the Activity [5] was “inactive”, the inhibition (HEK293 [6]) was “Active” and the Activity [7] was “inactive”.

CCCCCCC1C(=O)O[C@H](C)[C@H](NC(=O)c2cccc(NC=O)c2O)C(=O)O[C@@H](C)[C@@H]1OC(=O)CC(C)C (stereo partly specified) was tested, and the inhibition (DLD-1 [8]) was “Active”.

With CN(c1ccc([N+](=O)[O-])c2ccccc12)S(=O)(=O)c1cc(Cl)ccc1Cl the Activity (DLD-1 [9]) was “inactive”, the inhibition (HEK293 [1]) was “inactive” and the Activity (Liver [10]) was “inactive”. For the same molecule, the Activity [3] was “inactive” and the Activity [4] was “inactive”.

In the case of Cc1cc([N+](=O)[O-])ccc1NS(=O)(=O)c1cc(Cl)ccc1Cl, the Activity [11] is reported as “Active”, the Activity (DLD-1 [9]) is reported as “Active” and the Activity (DLD-1 [12]) is reported as “Active”. For the same molecule, the Activity [13] was “Active”, the Activity (DLD-1 [14]) was “Active” and the Activity (LS174T [15]) was “Active”. The Activity (Liver [2]) was “Dose-dependent effect”, the Activity (DLD-1 [16]) was “Active” and the inhibition (LS174T [17]) was “Active”. The Activity (LS174T [18]) was “Active”, the Activity (LS174T [19]) was “Active” and the Activity (DLD-1 [20]) was “Active”.

For CC[C@@H]1/C=C/C=C/C[C@H](C)[C@@H](O)[C@](C)(O)C(=O)[C@H](C)[C@@H](O)[C@H](C)C(=O)[C@H](C)[C@@H](O)[C@H](C)/C=C/C(=O)O[C@H]2[C@@H](C)[C@@H](CC1)O[C@@]1(CC[C@@H](C)[C@@H](C[C@@H](C)O)O1)[C@@H]2C, the inhibition (DLD-1 [8]) was “Active”.

Reference: ChEMBL document CHEMBL4321861, “An Underlying Mechanism of Dual Wnt Inhibition and AMPK Activation: Mitochondrial Uncouplers Masquerading as Wnt Inhibitors” (J Med Chem, 2019)
